Experimental data from different studies.
Compare with care: the assays were run in different laboratories.
Target: Sodium-dependent noradrenaline transporter (SLC6A2, Homo sapiens, UniProt P23975)

Structure (SMILES) | test | test system | setting | inhibition
O=C1N=C(N2CCCCN2)S/C1=C\c1ccc(F)cc1O | ligand displacement, radioligand |  | 10 µM | < 10%
COc1cc(NC(C)=O)c(Cl)cc1C(=O)Nc1nccs1 | cell-free assay |  | 10 µM | 1.8%
CCN(CC)c1ccc(C2Nc3ccc(C(=O)c4ccccc4)cc3NC3=C2C(=O)CC(C)(C)C3)cc1 (stereo not drawn) | ligand displacement, radioligand |  | 10 µM | 51%
O[C@@H]1[C@H](O)[C@@H]2C[C@@H]2[C@H]1n1cnc2c(NCc3cccc(Cl)c3)nc(C#Cc3ccc(F)c(F)c3)nc21 | ligand displacement, radioligand |  | 10 µM | 51%
c1ccc(CCCC2CCN(CCCCn3nnnc3C(c3ccccc3)c3ccccc3)CC2)cc1 | transporter uptake, inhibitor | HEK293 | 1 µM | 73.9%
Ic1cccc2cnccc12 | ligand displacement, radioligand |  | 10 µM | 44%
N#Cc1cc(Cn2c(N3CCCC3)nc3ccccc32)ccc1F | ligand displacement |  | 10 µM | 39.4%
CN1CCN(CCCOc2ccc(=O)n(-c3ccc(Cl)c(Cl)c3)n2)CC1 | ligand displacement |  | 1 µM | 14.4%
Fc1ccc(C(c2ccc(F)cc2)c2nnnn2CCCCN2CCC(c3ccccc3)CC2)cc1 | transporter uptake, inhibitor | HEK293 | 1 µM | 64.4%
O[C@@H]1[C@H](O)[C@@H]2C[C@@H]2[C@H]1n1cnc2c(NCc3cccc(Cl)c3)nc(C#Cc3ccccc3)nc21 | ligand displacement, radioligand |  | 10 µM | 34%
COC(=O)c1ccc(-n2c(C)cc(C(=O)CSc3ccc(NC(C)=O)cc3)c2C)cc1 | ligand displacement, radioligand |  | 10 µM | 50%
Clc1ccc(C(c2ccccc2)c2nnnn2CCCCN2CCC(CCc3ccccc3)CC2)cc1 (stereo not drawn) | transporter uptake, inhibitor | HEK293 | 1 µM | 72.4%
